This is an account of results in ChEMBL document CHEMBL1141748, “Nocardimicins A, B, C, D, E, and F, siderophores with muscarinic M3 receptor inhibiting activity from Nocardia sp. TP-A0674” (J Nat Prod, 2005).

As usually defined, the IC50 is the concentration needed to halve the response being measured. Higher therefore signals weaker potency. The Ki is a measure of affinity in units of concentration, obtained from inhibition or displacement.

Assay [1] concerns the target Muscarinic acetylcholine receptor M3 (Homo sapiens, UniProt P20309). The experiment in a line: Displacement of [3H]NMS from human muscarinic M3 receptor expressed in insect Sf9 cells. An outline of the steps:
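Competition binding used Sf9 membranes stably expressing human M3, incubated with 0.29 nM [3H]-NMS (assay Kd 0.078 nM, Bmax 3.2 pmol/mg protein) in 50 mM Tris-HCl, 10 mM MgCl2, 1 mM EDTA, pH 7.4, 25 °C, 1 h. Nonspecific binding was set with 1 µM atropine. IC50 was taken from competition curves and converted to apparent Ki by Cheng-Prusoff.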
In general terms: In a radioligand displacement assay an active substance lowers the binding of a labelled ligand.

In assay [2] the target is T1, Muscarinic acetylcholine receptor M4 (Homo sapiens, UniProt P08173).
T1 sequence (P08173 whole entry): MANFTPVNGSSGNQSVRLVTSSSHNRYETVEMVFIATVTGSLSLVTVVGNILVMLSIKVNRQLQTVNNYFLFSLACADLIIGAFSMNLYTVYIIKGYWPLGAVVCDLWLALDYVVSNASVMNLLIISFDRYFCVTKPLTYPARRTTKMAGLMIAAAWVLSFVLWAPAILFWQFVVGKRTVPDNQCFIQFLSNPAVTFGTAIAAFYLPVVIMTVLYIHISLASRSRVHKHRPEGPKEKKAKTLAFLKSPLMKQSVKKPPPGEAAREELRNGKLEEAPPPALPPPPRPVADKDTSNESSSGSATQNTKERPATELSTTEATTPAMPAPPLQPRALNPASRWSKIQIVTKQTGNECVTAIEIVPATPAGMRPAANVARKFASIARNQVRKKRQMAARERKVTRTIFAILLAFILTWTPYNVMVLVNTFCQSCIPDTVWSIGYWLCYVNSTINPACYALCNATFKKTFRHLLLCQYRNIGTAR
The experiment in a line: Binding affinity to human muscarinic M4 receptor expressed in insect Sf9 cells. In a few lines:
(§1)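 Membranes from Sf9 insect cells stably expressing the human receptor were incubated with 0.29 nM [3H]-NMS in 50 mM Tris-HCl, 10 mM MgCl2, 1 mM EDTA, pH 7.4, for 1 h at 25 °C. Nonspecific binding was defined with 1 µM atropine. IC50 was taken from competition curves and converted to apparent Ki by Cheng-Prusoff.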

Assay [3] has as its target T2, Muscarinic acetylcholine receptor M5 (Homo sapiens, UniProt P08912).
T2 sequence (P08912 whole entry): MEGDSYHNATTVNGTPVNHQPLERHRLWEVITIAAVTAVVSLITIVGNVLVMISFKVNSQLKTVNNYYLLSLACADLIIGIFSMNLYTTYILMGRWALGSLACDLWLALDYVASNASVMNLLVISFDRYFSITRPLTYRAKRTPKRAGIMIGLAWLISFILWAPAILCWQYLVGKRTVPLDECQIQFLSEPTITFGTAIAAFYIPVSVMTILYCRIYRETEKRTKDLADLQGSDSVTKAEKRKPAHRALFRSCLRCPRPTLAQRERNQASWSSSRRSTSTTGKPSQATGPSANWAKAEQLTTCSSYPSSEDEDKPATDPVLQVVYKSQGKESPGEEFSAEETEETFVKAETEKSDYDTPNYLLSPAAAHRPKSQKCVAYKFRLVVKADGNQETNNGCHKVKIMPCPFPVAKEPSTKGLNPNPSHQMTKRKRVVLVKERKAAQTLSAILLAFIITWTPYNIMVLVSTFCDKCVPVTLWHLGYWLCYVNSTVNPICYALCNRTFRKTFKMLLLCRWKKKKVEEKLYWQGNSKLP
Nature of the assay: Binding affinity to human muscarinic M5 receptor expressed in insect Sf9 cells. An outline of the steps: as §1

Assay [4] deals with T3, Muscarinic acetylcholine receptor M1 (Homo sapiens, UniProt P11229).
T3 sequence (P11229 whole entry): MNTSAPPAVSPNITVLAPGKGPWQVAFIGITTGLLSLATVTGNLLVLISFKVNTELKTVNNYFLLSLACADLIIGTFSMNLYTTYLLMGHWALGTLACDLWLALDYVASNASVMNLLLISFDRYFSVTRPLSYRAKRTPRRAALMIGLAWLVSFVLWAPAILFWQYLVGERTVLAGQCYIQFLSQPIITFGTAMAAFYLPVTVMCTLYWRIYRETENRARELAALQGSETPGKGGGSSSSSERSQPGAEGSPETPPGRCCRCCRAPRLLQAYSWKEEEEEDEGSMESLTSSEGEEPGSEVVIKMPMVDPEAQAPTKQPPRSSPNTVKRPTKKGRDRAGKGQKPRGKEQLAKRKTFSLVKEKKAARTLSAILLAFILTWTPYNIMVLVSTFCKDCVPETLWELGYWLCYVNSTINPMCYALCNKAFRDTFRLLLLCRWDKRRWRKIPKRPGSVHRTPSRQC
Nature of the assay: Binding affinity to human muscarinic M1 receptor expressed in insect Sf9 cells. In a few lines:
as §1

For assay [5], the target named is T4, Muscarinic acetylcholine receptor M2 (Homo sapiens, UniProt P08172).
T4 sequence (P08172 whole entry): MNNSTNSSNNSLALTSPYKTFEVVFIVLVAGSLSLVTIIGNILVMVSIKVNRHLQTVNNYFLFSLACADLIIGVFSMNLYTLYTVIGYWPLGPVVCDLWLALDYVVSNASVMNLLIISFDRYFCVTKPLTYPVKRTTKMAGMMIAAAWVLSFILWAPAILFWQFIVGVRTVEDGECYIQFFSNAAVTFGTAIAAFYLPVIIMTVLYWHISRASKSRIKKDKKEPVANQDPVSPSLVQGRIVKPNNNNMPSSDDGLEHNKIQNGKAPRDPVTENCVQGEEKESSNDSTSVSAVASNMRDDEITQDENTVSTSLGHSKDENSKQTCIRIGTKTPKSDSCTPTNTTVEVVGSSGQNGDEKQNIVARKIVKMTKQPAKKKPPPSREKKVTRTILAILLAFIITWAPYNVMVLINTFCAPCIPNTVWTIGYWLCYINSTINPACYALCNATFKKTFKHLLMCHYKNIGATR
The experiment in a line: Binding affinity to human muscarinic M2 receptor expressed in insect Sf9 cells. In a few lines:
as §1

Muscarinic acetylcholine receptor M3, sequence (P20309 whole entry): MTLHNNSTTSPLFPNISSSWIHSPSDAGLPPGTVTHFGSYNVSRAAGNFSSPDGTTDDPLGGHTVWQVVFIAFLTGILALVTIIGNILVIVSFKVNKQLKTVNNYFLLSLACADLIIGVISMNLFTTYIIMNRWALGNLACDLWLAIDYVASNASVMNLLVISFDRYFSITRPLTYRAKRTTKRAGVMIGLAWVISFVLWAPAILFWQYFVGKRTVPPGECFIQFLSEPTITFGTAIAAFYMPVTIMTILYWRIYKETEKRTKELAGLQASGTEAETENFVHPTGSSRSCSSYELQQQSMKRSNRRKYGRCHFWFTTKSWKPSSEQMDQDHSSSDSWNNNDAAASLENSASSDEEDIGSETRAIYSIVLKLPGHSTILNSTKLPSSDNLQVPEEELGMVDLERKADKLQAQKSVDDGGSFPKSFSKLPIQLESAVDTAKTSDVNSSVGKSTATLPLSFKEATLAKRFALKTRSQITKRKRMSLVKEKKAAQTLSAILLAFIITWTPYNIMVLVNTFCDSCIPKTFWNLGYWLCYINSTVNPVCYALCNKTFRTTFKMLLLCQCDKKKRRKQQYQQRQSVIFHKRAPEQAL

Take `CCCCCCCCCCCC(OC(=O)C(CCCCN(O)C(C)=O)NC(=O)c1coc(-c2ccccc2O)n1)C(C)C(=O)NC1CCCCNC1=O` (stereo not given) [NOCARDIMICIN C]: in assay [1], the IC50 was found to be 4700 nM and the Ki stood at 1000 nM.
In assay [1], `CCCCCCCCCC(OC(=O)C(CCCCN(O)C(C)=O)NC(=O)c1coc(-c2ccccc2O)n1)C(C)C(=O)NC1CCCCN(O)C1=O` (stereo not given) [NOCARDIMICIN A] returned an IC50 of 5890 nM and a Ki of 1250 nM.
The like results for `CCCCCCCCCCCCCC(OC(=O)C(CCCCN(O)C(C)=O)NC(=O)c1coc(-c2ccccc2O)n1)C(C)C(=O)NC1CCCCNC1=O` (stereo not given) [NOCCARDIMICIN E] were, in that order, 4560 nM and 970 nM.
`CCCCCCCCCCCCCCCC(OC(=O)C(CCCCN(O)C(C)=O)NC(=O)c1coc(-c2ccccc2O)n1)C(C)C(=O)NC1CCCCN(O)C1=O` (stereo not given) [NOCARDIMICIN F]: in assay [1], the IC50 came to 6290 nM and the Ki was 1330 nM.
In assay [1], `CCCCCCCCCCCCCC(OC(=O)C(CCCCN(O)C(C)=O)NC(=O)c1coc(-c2ccccc2O)n1)C(C)C(=O)NC1CCCCN(O)C1=O` (stereo not given) [NOCARDIMICIN D] showed an IC50 of 1100 nM and a Ki of 230 nM.
For `CCCCCCCCCCCC(OC(=O)C(CCCCN(O)C(C)=O)NC(=O)c1coc(-c2ccccc2O)n1)C(C)C(=O)NC1CCCCN(O)C1=O` (stereo not given) [NOCARDIMICIN B], the IC50 was 1040 nM in assay [2]; 1640 nM in assay [3]; 630 nM in assay [1]; 2030 nM in assay [4]; 1780 nM in assay [5]. For the same compound, the Ki came out at 140 nM in assay [2]; 1180 nM in assay [3]; 130 nM in assay [1]; 490 nM in assay [4]; 630 nM in assay [5].
